We go through 19 molecules from ChEMBL document CHEMBL1131579, “Nitroaromatic amino acids as inhibitors of neuronal nitric oxide synthase” (J Med Chem, 1998).

pEC50, pIC50: −log10 of the molar value.

By pIC50 is commonly meant −log10 of the IC50, conventionally taken in molar units. Read a low pIC50 as a large IC50. As usually defined, the Emax is the size of the effect at its maximum, as opposed to the concentration needed. Broadly, the pEC50 is the negative decadic logarithm of the EC50, by convention in mol/L.

Test [1] has as its target T1, Nitric oxide synthase 1 (Rattus norvegicus, UniProt P29476). The test can be described thus: Inhibitory activity against isomeric form of Neuronal nitric oxide synthase measured by citrulline assay. In a few lines:
(§1)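 Rat brain cytosol as nNOS source. Incubated 20 min at ambient temperature with 10 μM purified L-[2,3-3H]arginine, 1 mM NADPH, 2 mM CaCl2 and varying inhibitor. Stopped with EGTA/EDTA/HEPES buffer, pH 5.5. [3H]citrulline separated on Dowex 50WX-8 (Na+) and counted by liquid scintillation. IC50 reported.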

The target in the next test is T2, Nitric oxide synthase 3 (Bos taurus, UniProt P29473).
T2 sequence (P29473 whole entry): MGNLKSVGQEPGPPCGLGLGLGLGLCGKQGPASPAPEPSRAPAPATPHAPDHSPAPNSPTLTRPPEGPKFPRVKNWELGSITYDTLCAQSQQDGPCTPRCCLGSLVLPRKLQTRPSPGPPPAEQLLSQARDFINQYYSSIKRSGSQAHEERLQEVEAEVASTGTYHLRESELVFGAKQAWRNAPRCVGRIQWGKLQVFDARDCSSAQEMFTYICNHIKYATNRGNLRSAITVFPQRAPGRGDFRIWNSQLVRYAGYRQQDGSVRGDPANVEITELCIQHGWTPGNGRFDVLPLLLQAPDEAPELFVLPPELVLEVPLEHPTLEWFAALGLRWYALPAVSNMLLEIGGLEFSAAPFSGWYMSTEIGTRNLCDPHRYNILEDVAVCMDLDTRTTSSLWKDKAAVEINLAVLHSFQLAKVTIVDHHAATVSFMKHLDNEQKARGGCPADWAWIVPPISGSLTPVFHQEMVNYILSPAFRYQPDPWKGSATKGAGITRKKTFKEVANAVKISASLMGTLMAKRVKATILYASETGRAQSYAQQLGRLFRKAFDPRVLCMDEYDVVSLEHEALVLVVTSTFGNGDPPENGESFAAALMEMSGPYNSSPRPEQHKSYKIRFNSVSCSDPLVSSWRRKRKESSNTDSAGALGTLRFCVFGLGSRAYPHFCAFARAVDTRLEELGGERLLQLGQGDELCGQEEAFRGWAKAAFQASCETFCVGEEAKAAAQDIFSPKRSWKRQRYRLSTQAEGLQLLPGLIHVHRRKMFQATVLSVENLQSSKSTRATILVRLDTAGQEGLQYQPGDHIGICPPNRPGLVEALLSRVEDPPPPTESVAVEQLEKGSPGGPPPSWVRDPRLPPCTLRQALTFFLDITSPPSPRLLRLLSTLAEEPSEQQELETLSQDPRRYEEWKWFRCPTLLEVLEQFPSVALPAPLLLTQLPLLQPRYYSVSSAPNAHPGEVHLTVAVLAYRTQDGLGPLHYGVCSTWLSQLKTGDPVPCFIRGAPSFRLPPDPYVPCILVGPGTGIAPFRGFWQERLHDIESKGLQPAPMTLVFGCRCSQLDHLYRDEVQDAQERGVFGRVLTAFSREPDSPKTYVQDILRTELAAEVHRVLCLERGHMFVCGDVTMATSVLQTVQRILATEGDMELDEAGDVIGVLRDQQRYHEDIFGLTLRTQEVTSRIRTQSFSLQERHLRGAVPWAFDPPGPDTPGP
The test can be described thus: Inhibitory activity of conversion of radiolabeled arginine to citrulline by isomeric form of nitric oxide synthase Endothelial nitric oxide synthase from cultured bovine aortic endothelial cells. It counts as cell-based, Endothelial cell. In a few lines: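 eNOS taken from the CHAPS-solubilized particulate fraction of cultured bovine aortic endothelial cells. Incubated 20 min at ambient temperature with 10 μM L-[2,3-3H]arginine, 1 mM NADPH, 2 mM CaCl2 and graded inhibitor. Stopped at pH 5.5 with EGTA/EDTA; [3H]citrulline isolated on cation-exchange column and counted by scintillation. IC50.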

Test [2] deals with T3, Nitric oxide synthase, inducible (Mus musculus, UniProt P29477).
T3 sequence (P29477 whole entry): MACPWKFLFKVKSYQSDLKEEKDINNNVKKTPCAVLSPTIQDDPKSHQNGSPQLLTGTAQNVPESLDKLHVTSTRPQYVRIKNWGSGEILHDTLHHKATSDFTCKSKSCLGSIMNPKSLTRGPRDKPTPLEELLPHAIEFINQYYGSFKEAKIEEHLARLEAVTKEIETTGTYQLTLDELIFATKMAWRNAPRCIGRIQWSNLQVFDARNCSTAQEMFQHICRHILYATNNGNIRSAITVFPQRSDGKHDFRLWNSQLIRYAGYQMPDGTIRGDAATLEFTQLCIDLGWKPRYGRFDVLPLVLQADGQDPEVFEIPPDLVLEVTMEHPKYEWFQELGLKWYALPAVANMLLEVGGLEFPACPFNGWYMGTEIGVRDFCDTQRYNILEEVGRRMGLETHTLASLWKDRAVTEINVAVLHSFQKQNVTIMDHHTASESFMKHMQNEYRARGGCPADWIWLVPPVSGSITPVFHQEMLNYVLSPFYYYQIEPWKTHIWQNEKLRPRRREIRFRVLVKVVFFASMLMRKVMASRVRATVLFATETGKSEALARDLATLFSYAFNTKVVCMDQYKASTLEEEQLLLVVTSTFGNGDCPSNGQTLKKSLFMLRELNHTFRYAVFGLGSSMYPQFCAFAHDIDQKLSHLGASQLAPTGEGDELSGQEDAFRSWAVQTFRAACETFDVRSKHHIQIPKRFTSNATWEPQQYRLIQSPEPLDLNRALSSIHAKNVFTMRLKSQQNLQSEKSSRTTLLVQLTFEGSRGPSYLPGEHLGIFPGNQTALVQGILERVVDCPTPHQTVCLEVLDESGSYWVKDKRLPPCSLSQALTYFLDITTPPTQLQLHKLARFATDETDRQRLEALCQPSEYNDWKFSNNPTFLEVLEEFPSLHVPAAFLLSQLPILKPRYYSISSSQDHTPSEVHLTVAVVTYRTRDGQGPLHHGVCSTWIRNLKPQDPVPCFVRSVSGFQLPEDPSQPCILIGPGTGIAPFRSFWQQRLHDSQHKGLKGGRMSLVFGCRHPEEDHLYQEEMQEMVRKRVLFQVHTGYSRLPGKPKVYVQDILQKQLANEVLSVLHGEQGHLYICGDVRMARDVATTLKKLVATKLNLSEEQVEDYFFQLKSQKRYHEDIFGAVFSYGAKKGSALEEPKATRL
The test can be described thus: Inhibition of radiolabeled arginine conversion to citrulline by isomeric form of Inducible nitric oxide synthase from mouse RAW 264.7 cells. The format is cell-based. Summed up: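 Incubated 20 min at ambient temperature with 10 μM [3H]arginine, 1 mM NADPH, no Ca2+, and varying inhibitor. Stopped with EGTA/EDTA buffer, pH 5.5; [3H]citrulline separated on Dowex cation exchanger and counted by scintillation. IC50.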

Test [3] concerns the target T1, Nitric oxide synthase 1. The test can be described thus: Inhibition of arginine to citrulline conversion by Neuronal nitric oxide synthase from rat brain. In a few lines: as §1
The species entered for test [4] is Rattus norvegicus. The test can be described thus: Inhibitory activity against N-methyl-D-aspartate (NMDA)-induced cyclic GMP accumulation in rat cerebellar slices. The format is functional. Summed up:
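Cerebellar slices (0.3 mm, coronal and sagittal) from 8–10-day-old rats, preincubated 105 min in Krebs buffer under 95% O2/5% CO2 at 37 °C, then equilibrated 15 min. Test compound added, followed by 500 μM NMDA for 3 min. Stopped with 50 mM sodium acetate and flash-frozen in liquid nitrogen; cGMP measured by radioimmunoassay after sonication.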

For test [5], the species on record is Rattus norvegicus. The test can be described thus: Percent reversal of ACh-induced relaxation at 100 uM in rat thoracic aorta. It counts as functional.
For test [6], the species on record is Rattus norvegicus. The test can be described thus: Effective concentration for reversal of ACh-induced relaxation in rat thoracic aorta. The format is functional. Summed up: (§2)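 Male Sprague-Dawley rat (350–375 g) thoracic aortic rings, endothelium spared, held at 1.25 g resting tension in Krebs buffer (pH 7.4) with 5 μM indomethacin, 37 °C, 5% CO2 in O2. After 1 h equilibration: 1 μM phenylephrine precontraction, then 1 μM ACh relaxation to plateau. Cumulative inhibitor additions, each to plateau, give a concentration-response curve for reversal of the relaxation.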

The species named for test [7] is Rattus norvegicus. The test can be described thus: Reversal of ACh-induced relaxation in rat thoracic aorta. It counts as functional. Summed up:
as §2

The species named for test [8] is Rattus norvegicus. The test can be described thus: E max (%) calculated for reversal of ACh-induced relaxation in rat thoracic aorta. The format is functional. Summed up: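 Male Sprague-Dawley rat (350–375 g) thoracic aortic rings, endothelium preserved, held at 1.25 g resting tension at 37 °C in Krebs buffer (pH 7.4) containing 5 μM indomethacin, gassed with 5% CO2 in O2. After 1 h equilibration, rings were precontracted with 1 μM phenylephrine and relaxed with 1 μM ACh. Inhibitor was then added cumulatively, plateau between additions, to build a reversal concentration-response curve.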

T1 sequence (P29476 whole entry): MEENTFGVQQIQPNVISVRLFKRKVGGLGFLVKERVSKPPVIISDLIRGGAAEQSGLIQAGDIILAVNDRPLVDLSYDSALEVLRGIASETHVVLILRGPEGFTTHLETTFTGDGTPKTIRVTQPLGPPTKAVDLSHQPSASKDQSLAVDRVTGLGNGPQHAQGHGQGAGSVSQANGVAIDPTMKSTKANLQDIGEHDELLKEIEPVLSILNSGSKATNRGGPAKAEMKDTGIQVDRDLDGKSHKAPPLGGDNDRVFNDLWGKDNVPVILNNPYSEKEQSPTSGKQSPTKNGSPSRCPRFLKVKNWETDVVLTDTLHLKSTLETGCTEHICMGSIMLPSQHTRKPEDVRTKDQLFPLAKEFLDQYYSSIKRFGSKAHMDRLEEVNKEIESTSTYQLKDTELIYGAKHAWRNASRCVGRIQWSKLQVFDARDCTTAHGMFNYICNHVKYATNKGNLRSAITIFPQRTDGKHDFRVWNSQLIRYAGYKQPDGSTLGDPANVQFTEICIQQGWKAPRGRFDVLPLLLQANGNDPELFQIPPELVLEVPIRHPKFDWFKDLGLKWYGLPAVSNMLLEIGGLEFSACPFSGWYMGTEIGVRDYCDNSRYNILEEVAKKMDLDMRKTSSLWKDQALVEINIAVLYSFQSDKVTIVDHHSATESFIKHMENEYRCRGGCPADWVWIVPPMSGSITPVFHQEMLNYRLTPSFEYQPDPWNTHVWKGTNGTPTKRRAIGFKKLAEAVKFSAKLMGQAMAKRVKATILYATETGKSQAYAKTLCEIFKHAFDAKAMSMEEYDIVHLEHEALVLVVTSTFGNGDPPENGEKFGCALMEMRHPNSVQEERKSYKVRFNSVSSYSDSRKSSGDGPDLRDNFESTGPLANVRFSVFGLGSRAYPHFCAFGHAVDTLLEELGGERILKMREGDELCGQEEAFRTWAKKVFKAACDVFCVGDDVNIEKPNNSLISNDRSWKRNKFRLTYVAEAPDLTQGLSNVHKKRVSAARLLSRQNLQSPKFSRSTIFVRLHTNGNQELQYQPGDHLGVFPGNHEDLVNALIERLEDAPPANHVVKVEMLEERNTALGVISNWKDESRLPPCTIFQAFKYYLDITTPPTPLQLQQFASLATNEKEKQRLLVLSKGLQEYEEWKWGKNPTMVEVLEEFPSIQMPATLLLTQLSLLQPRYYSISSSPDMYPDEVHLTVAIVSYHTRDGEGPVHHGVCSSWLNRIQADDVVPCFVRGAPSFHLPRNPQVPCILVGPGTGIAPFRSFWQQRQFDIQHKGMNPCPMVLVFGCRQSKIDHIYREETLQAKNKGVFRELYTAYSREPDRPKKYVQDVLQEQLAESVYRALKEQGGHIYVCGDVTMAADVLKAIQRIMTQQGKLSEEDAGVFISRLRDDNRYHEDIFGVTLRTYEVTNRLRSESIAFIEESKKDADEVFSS

`Cc1ccc([N+](=O)[O-])c(N)c1` gave a negative logarithm of the IC50 (pIC50) against Nitric oxide synthase 1 [1] of 4.15.
`N[C@@H](CCCNc1ccc(F)cc1[N+](=O)[O-])C(=O)O`: the pIC50 (on Nitric oxide synthase 1 [1]; on Nitric oxide synthase 3; in test [2]) was less than 4.00 throughout.
Turning to `N[C@@H](CCCNc1c([N+](=O)[O-])cccc1[N+](=O)[O-])C(=O)O`, the pIC50 is 4.52 against Nitric oxide synthase 1 [1] and 4.22 against Nitric oxide synthase 3.
As for `Cc1ccc([N+](=O)[O-])c(NCC[C@H](N)C(=O)O)c1`, the pIC50 (at Nitric oxide synthase 1 [3]; in test [2]) was less than 4.00 in each case.
Turning to `Cc1ccc(NCCC[C@H](N)C(=O)O)c([N+](=O)[O-])c1`, the negative logarithm of the IC50 (pIC50) (against Nitric oxide synthase 1 [1]; in [2]) was less than 4.00 throughout.
As to `N[C@@H](CCCNc1ccccc1[N+](=O)[O-])C(=O)O`, the figures for the pIC50 (on Nitric oxide synthase 1 [1]; at Nitric oxide synthase 3; in test [2]) were 4.00, 4.00 and less than 4.00, respectively.
Consider `Cc1ccc([N+](=O)[O-])c(NCCC[C@H](N)C(=O)O)c1`, for which the pIC50 in the test filed under Rattus norvegicus [4] was 4.48; against Nitric oxide synthase 1 [3], 5.60; at Nitric oxide synthase 3, 5.30; in test [2], 4.96. In the test listed under Rattus norvegicus [5], the Emax at 100 µM stood at 41%.
Turning to `Cc1ccc([N+](=O)[O-])c(SCCC[C@H](N)C(=O)O)c1`, the pIC50 in the test filed under Rattus norvegicus [4] is 4.43; against Nitric oxide synthase 1 [3], 5.30; against Nitric oxide synthase 3 it was 5.05; in [2] it was 5.40.
For the molecule `N[C@@H](CCCNc1ccc(C(=O)O)cc1[N+](=O)[O-])C(=O)O`, the pIC50 (against Nitric oxide synthase 1 [1]; in test [2]) was less than 4.00 in each case.
Consider `Cc1cccc(NCCC[C@H](N)C(=O)O)c1`, for which the pIC50 (on Nitric oxide synthase 1 [3]; in test [2]) was less than 4.00 each time.
Regarding `Cc1ccc([N+](=O)[O-])c(OCCC[C@H](N)C(=O)O)c1`, the negative logarithm of the IC50 (pIC50) against Nitric oxide synthase 1 [3] was 5.40; against Nitric oxide synthase 3, 5.00; in test [2], 4.10.
For the molecule `Cc1ccc([N+](=O)[O-])c(NCCC[C@H](N)CO)c1`, the results for the pIC50 (against Nitric oxide synthase 1 [3]; against Nitric oxide synthase 3; in test [2]) were 5.52, 4.40 and 5.30, respectively. In addition, the pEC50 in the test filed under Rattus norvegicus [6] is 4.77. In the test filed under Rattus norvegicus [7], the maximal effect (Emax) is 106%.
For the molecule `Cc1ccc([N+](=O)[O-])c(NCCCCN)c1`, the pIC50 on Nitric oxide synthase 1 [3] was 5.60; against Nitric oxide synthase 3, 4.70; in [2] it was 5.05.
In turn, `N[C@@H](CCCNc1ccc([N+](=O)[O-])cc1[N+](=O)[O-])C(=O)O` showed a negative logarithm of the IC50 (pIC50) against Nitric oxide synthase 1 [1] of 4.00.
As for `N[C@@H](CCCNc1ccc(C(F)(F)F)cc1[N+](=O)[O-])C(=O)O`, the pIC50 (on Nitric oxide synthase 1 [1]; in test [2]) was less than 4.00 in each case.
With `Cc1cccc(SCCC[C@H](N)C(=O)O)c1`, the negative-log IC50 (pIC50) (on Nitric oxide synthase 1 [3]; in [2]) was less than 4.00 each time.
Consider `N[C@@H](CCCNc1cc(O)ccc1[N+](=O)[O-])C(=O)O`, for which the pIC50 (on Nitric oxide synthase 1 [3]; in [2]) was less than 4.00 each time.
Take `N=C(NCCC[C@H](N)C(=O)O)N[N+](=O)[O-]` [NITROARGININE]: the values for the negative logarithm of the IC50 (pIC50) (in the test filed under Rattus norvegicus [4]; in [2]) were 6.70 and 4.85, respectively. Further, the Emax in the test filed under Rattus norvegicus [8] is 138%. The pEC50 in the test filed under Rattus norvegicus [6] is 5.52.
As for `CNC(=N)NCCC[C@H](N)C(=O)O` [TILARGININE], in the test filed under Rattus norvegicus [4], the negative-log IC50 (pIC50) is 5.52. For the same molecule, the Emax in the test filed under Rattus norvegicus [8] is 119%. In the test listed under Rattus norvegicus [6], the negative-log EC50 (pEC50) was 4.85.
